Reference: ChEMBL document CHEMBL4513216, “Probing the Open Global Health Chemical Diversity Library for Multistage-Active Starting Points for Next-Generation Antimalarials” (ACS Infect Dis, 2020)

Experiment: Toxicity liver stage against HepG2, at 10uM
Format: cell-based
Parameters: test concentration 10 uM, cell line HepG2-A16-CD81EGFP
Settings: human, HepG2-A16-CD81EGFP cells; read-out: INHIBITION
Procedure, shortened: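 Uninfected HepG2-A16-CD81EGFP cells, 3 × 10^3 per well, 1536-well, plated on prespotted compound at 10 μM final, parasite-free screening media added to match infected plates; puromycin 10 μM positive, DMSO 0.5% negative; run in parallel with 48 h PbLuc assay at 37 °C, 5% CO2; viability by CellTiter-Glo luminescence, normalized to controls.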

| SMILES | cytotoxicity at 10 µM |
| --- | --- |
| Cc1nccn1CCCn1c(=O)cnc2ccccc21 | 1.53% |
| COc1ccc(CCN2C(=O)O[C@@H]3CN(C4CCOCC4)C[C@@H]32)cc1 | 6.86% |
| CN(Cc1nnc(-c2cccs2)o1)C(C(N)=O)c1cccc(F)c1 (centres undefined) | 13.7% |
| Cc1cccc(CN2C[C@@H]3COC[C@H](NS(C)(=O)=O)[C@@H]3C2)n1 | -2.6% |
| CCN(CC)c1nc(C)cc(C(=O)Nc2cnn(CC)c2)n1 | -16.4% |
| O=C(c1ncoc1C1CCCO1)N1CCC2(CCCCC2)CC1 (centres undefined) | -7% |
| CC(=O)N1CCC2(CC1)CN(C(=O)c1ccc3c(c1)OCO3)C2 | 6.71% |
| O=S(=O)(C1CC1)N1CCc2ncc(Cn3cncn3)n2CC1 | 3.62% |
| Cc1cc(NC(=O)NCC(O)COc2ccccc2)n(C)n1 (centres undefined) | -3.19% |
| CC(C)N(C(=O)c1ccnc(OCC(F)(F)F)c1)c1cccnc1 | 8.05% |
| CN(Cc1ccc(C(=O)O)cc1)C(=O)c1sccc1OC(F)F | -6.59% |
| Cc1cc(C)cc(N2CCN(C(=O)C3CN(C)C(=O)N3)CC2=O)c1 (centres undefined) | -5.13% |
| Fc1cccc(O[C@@H]2C[C@H]3CN(Cc4ccncc4)CCN3C2)c1 | -143% |
| COc1ccc(C(C)NC(=O)c2nn(C)c(C)c2Br)cc1 (centres undefined) | 9.18% |
| Cc1[nH]c2ccccc2c1-c1ccnc(NCCN2CCOCC2)n1 | 7.12% |
| CO[C@H]1CC[C@H]2[C@H]1OCCN2C(=O)CC1=CCCCC1 | 5.28% |
| N#CCCCn1nnnc1Cc1ccc(Br)cc1 | 1.56% |
| O=C(c1cnccn1)N1CCc2ncc(CN3CCOCC3)n2CC1 | -77% |
| COc1ncccc1C(=O)NC1CCOc2ccccc21 (centres undefined) | -6.25% |
| Cn1nccc1C(=O)Nc1cc(C(F)(F)F)c[nH]c1=O | -6.54% |
| CCC(=O)N1CC[C@H]2C(=O)N(Cc3ccc(OC)cc3)CCO[C@H]2C1 | -114% |
| O=C(CCc1cccc(F)c1F)N1CCCC(n2cncn2)C1 (centres undefined) | -20.2% |

| SMILES | cytotoxicity at 10 µM |
| --- | --- |
| COc1ccc(CC(C)(O)CNC(=O)Cc2cccs2)cc1 (centres undefined) | 14.7% |
| NC(=O)CN1CCCN(C(=O)c2ccc(SC(F)F)cc2)CC1 | -6.08% |
| O=C(c1ccc(N2CCOCC2)cc1)N1CCCC(n2ccnc2)C1 (centres undefined) | -6.78% |
| COc1ccc(-c2cc(C(=O)Nc3nc[nH]n3)[nH]n2)cc1 | -12.1% |
| O=S(=O)(CC1CC1)c1ncc(CN2CCOCC2)n1CC1CCCO1 (centres undefined) | -3.06% |
| O=C(CCn1cccn1)NCC(c1cccs1)N1CCCC1 (centres undefined) | 7.02% |
| CCn1c(C)nnc1CN(C)C1CCN(CCCSC)C1 (centres undefined) | -6.21% |
| O=C(C[S+]([O-])Cc1cccc(F)c1)NC1CCCC1 (centres undefined) | 1.79% |
| Cc1cccc(OC2CN(C(=O)C3CC(=O)N(C4CC4)C3)C2)c1 (centres undefined) | -0.503% |
| CCc1n[nH]c(C(=O)NCCn2nccc2C)c1C | -7.28% |
| CCCC(O)CN1CC(C)(C)CN(C(=O)c2ccc(SC)cc2)CC1=O (centres undefined) | -4% |
| COc1cncc(N2CCN(Cc3ccco3)CC2)n1 | 0.197% |
| Cc1ccc(N2CCO[C@H]3CN(Cc4ccccn4)C[C@H]32)nn1 | -79.8% |
| CCC(C)C(=O)NS(=O)(=O)c1ccc(C#N)cc1C(F)(F)F (centres undefined) | -5.25% |
| O=C(C1CCCC1)N1CCCC1c1nnc2n1CCCCC2 (centres undefined) | -2.58% |
| Cc1cnn(-c2ccc(C(=O)N3CCN(C)CC3C)cc2)c1 (centres undefined) | 5.16% |
| CC(C)Cc1noc(CN(C)C2CCS(=O)(=O)C2)n1 (centres undefined) | 5.7% |
| COC(C)c1noc(CN(C)c2nccnc2C#N)n1 (centres undefined) | 0.462% |
| O=C(Nc1ccc(CCN2CCOCC2)cc1)C1CC1 | -10.9% |
| O=C(c1cscn1)N1CCN2C[C@H](OCc3cccnc3)C[C@H]2C1 | -7.62% |
| CC(C)(C)c1ccc2c(c1)CCN2C(=O)c1[nH]c(=O)[nH]c(=O)c1N | 7.22% |
| O=C(NCc1cc(-c2ccccc2)no1)NCC1CCCO1 (centres undefined) | -3.01% |

| SMILES | cytotoxicity at 10 µM |
| --- | --- |
| CC(=Cc1ccccc1)CNCc1cccc(C(N)=O)c1 | 6.03% |
| CC(CCN(C)C)NC(=O)c1cccc(C(F)(F)F)c1F (centres undefined) | -52.6% |
| Cc1nc(NCC2CC2)nc2c1COCC21CCN(CC(=O)N(C)C)C1 (centres undefined) | -78.5% |
| O=c1[nH]c(N2CCN(C3CC3)CC2)nc2c1cnn2-c1ccccc1 | 10.8% |
| O=C(N[C@@H]1CCN(C(=O)c2ccc(F)cc2Cl)C[C@H]1O)c1ccccn1 | -0.0395% |
| COc1cc(OC)cc(-c2noc(CN)n2)c1 | 20.6% |
| CCC(CO)N(Cc1ccsc1)Cc1ccc(-c2ccn[nH]2)s1 (centres undefined) | -1.37% |
| Fc1cnc(N2CCCC3(CCN(Cc4ccoc4)C3)C2)nc1 (centres undefined) | -80.6% |
| Cc1ccsc1C1CC(=O)Nc2c1cnn2C(C)C (centres undefined) | -7.7% |
| CN1CCN(c2ccc(NS(=O)(=O)c3ccc(Br)s3)cc2C(=O)O)CC1 | -4.5% |
| CC(=O)NCC(=O)N1CCN(CC2CC2)c2ncccc2C1 | 0.359% |
| CCn1nc(C)cc1C(=O)NCc1nc(C)cc(C)n1 | -0.745% |
| CCC1CN(C(=O)NCc2cccnc2-n2cccn2)CCO1 (centres undefined) | -12.5% |
| CC(C)Cc1nc(-c2ccnc(N3CCNCC3)n2)no1 | 2.04% |
| COc1ccc(CN2C[C@@H](CN(C)C)[C@@H](CO)C2)cc1CN1CCCC1 | 4.59% |
| Cc1ccc(C(=O)N2CCC3(CC2)NC(=O)CC3c2ccccc2)cn1 (centres undefined) | -2.47% |
| COc1ccc(-c2cnc(CN3CCCC3Cn3cccn3)o2)cc1 (centres undefined) | -5.71% |
| Cc1noc(C)c1CCC(=O)N[C@@H]1CC[C@@H](Oc2cccnc2)[C@@H]1O | -2.62% |
| CC(C)CN1CC(c2nc(-c3cccc(F)c3)c[nH]2)CC1=O (centres undefined) | 4.52% |
| CS(=O)(=O)NC1CCCN(C(=O)Nc2cccnc2N2CCCC2)C1 (centres undefined) | -131% |
| CCn1cc(CN2CCCC(CO)(CCc3ccccc3)C2)c(C)n1 (centres undefined) | -4.63% |
| CC[C@H]1CN2CC[C@H]1C[C@@H]2CNC(=O)Nc1ccc(Br)cc1 | 1.08% |

| SMILES | cytotoxicity at 10 µM |
| --- | --- |
| CCNC(=O)[C@@H]1C[C@H](NC(=O)c2cc(=O)[nH]c3ccc(C)cc23)CN1C | 7.44% |
| Cn1cc(CN2CCn3cc(CNC(=O)C4CCC4)nc3C2)cn1 | -6.66% |
| Cc1ccc(F)c(NS(=O)(=O)c2cc3c(c(C(=O)O)c2)OCCO3)c1 | -5.32% |
| CN1CCN(C(=O)c2ccc(=O)n(C)c2)c2ccccc21 | -11.5% |
| COc1cc(OC)c(C2SCC(=O)Nc3n[nH]cc32)cc1OC (centres undefined) | -6.08% |
| O=C(NC1CC1)N1CCc2ccc(=O)n(Cc3cccnc3)c2CC1 | 0.995% |
| COc1ccc(CNC(Cc2ccsc2)c2ncccc2C)cc1OC (centres undefined) | 0.735% |
| O=C(NCCc1ccccn1)c1n[nH]c2c1CCC2 | -3.81% |
| Cc1cc(CC(=O)NC2CCCN(c3ccccc3Cl)C2=O)n[nH]1 (centres undefined) | 3.55% |
| CCc1nc(C)c(C(=O)N[C@@H]2c3ccccc3C[C@@H]2O)o1 | 4.57% |
| CN(C)c1ncccc1CNC(=O)N1CCCC1CN1CCCC1 (centres undefined) | -12.4% |
| COc1ccc(C(=O)NCc2cccnc2N2CCOCC2)o1 | 3.1% |
| Cc1nc(CN(C)C2CCN(CC(=O)N(C)CCC#N)C2)no1 (centres undefined) | -3.6% |
| Cc1[nH]ncc1C(=O)N1CCCC(c2ccn[nH]2)C1 (centres undefined) | 0.23% |
| CN1CCc2c(C#N)c(NCc3cccnc3)n3cnnc3c2C1 | 11.2% |
| Cn1cnnc1C1CCCN(C(=O)CCc2ccc3c(c2)OCO3)C1 (centres undefined) | 0.415% |
| CC1(C)CNC(=O)CN(C(=O)Cc2ccccc2)C1 | -6.92% |
| CC(=O)N1CC2(CCN(Cc3ccc(Cl)cc3)C2)Cc2ccccc21 (centres undefined) | 7.74% |
| CCN(Cc1noc(C2CCC2)n1)C(=O)c1cn2ccsc2n1 | 5.44% |
| O=C(NC[C@H]1OC[C@@H](NC2CCC(F)(F)CC2)[C@@H]1O)c1cccs1 | -7.34% |
| Cc1ccc(NC2CCN(C(=O)c3cccc4ncccc34)CC2)nn1 | 7.51% |
| C=C(C)COc1ccc(C(=O)N(C)C(C)c2ccon2)cc1 (centres undefined) | 4.18% |

| SMILES | cytotoxicity at 10 µM |
| --- | --- |
| c1cnc(N2CC3(CCN(C4CCOC4)CC3)c3ccccc32)nc1 (centres undefined) | -4.2% |
| CO[C@@H]1CCN(S(=O)(=O)c2cn(C)cn2)[C@H]1Cc1cnn(C)c1 | 4.56% |
| CC(NC(=O)C1=NN(C)C(=O)CC1)c1ccc(Cl)cc1 (centres undefined) | -20.7% |
| Cc1nc(NCC2CC2)nc2c1COCC21CCN(C)C1 (centres undefined) | -0.722% |
| O=C1CCC2(CCC(NC3CCOCC3)CC2)N1Cc1ccccc1 (centres undefined) | -0.0368% |
| O=C1CN(C(=O)C2CCOCC2)CCN1Cc1ccc(Cl)cc1 | -146% |
| O=C(NCCSCc1cccs1)C1CCCN(C(=O)N2CCCC2)C1 (centres undefined) | -13.6% |
| Cc1cnn(CC2CN(CC(=O)N(C)Cc3cnn(C)c3)CCO2)c1 (centres undefined) | -18.4% |
| CCN(Cc1ccc(F)c(F)c1)Cc1nc2c(cnn2C)c(=O)[nH]1 | -4.18% |
| C[S+]([O-])c1nncn1CC(=O)c1ccc(OC(F)F)cc1 (centres undefined) | -8.56% |
| CC(C)Cn1ccnc1CNC(=O)N1CCCC1CN1CCOCC1 (centres undefined) | -6.29% |
| Cc1nc(C)n(CC2CN(c3ncnc4[nH]ccc34)CCO2)n1 (centres undefined) | 0.433% |
| CC1=C(c2ccc(C)cc2)S(=O)(=O)N=C1N1CCc2ccccc21 | -7.12% |
| O=C(C1CCOCC1)N1CCc2ncc(CN3CCOCC3)n2CC1 | -79.6% |
| CC(C)CNC(=O)N1C[C@@H]2CCCN[C@@H]2C1 | 5% |
| Cc1nn(C)c(N(C)C)c1CNCc1cccnc1 | 6% |
| CCN1CCN(C)C2(CCN(C(=O)CC(F)(F)F)CC2)C1=O | 0.797% |
| c1cc(CN2CCCC(c3ccnc4nccn34)C2)ccn1 (centres undefined) | -3.29% |
| O=C(CCn1ccc2ccc(F)cc21)/N=c1\[nH]nc(C2CCCO2)s1 (centres undefined) | -0.0308% |
| Cn1ccc(CN2CCC3(CC2)CC(Nc2ccccn2)CO3)n1 (centres undefined) | -1.19% |
| CN1CC(=O)N(c2cccc(F)c2)CC12CCN(Cc1ccncc1)C2 (centres undefined) | 5.69% |
